Screens (PubChem)
Only some compounds are listed: those with a hit (about 3.5% of all), similar ones and a draw of the others.
RGS4 act: RGS4 potentiation or activation; B-score at 10 µM; 310,000 tested, 0.92% active; HEK293 M3R/inducible RGS4, carbachol calcium flux Fluo4; stronger effect = lower value;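 active = B-score of the integrated calcium signal more than 4 SD below the library mean, with starting fluorescence not abnormally high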;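 note: negative B-score means reduced calcium response which marks RGS4 activation or potentiation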
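Detection: kinetic calcium fluorescence imaging with Fluo4-AM dye, 2 µM / Material: HEK293 cells with stable M3R and inducible RGS4 / Schedule: recording 10 s baseline at 1 Hz, 100 s post-agonist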
RGS4 block: inhibitors of human RGS4; HEK293 M3R/RGS4 inducible, Fluo-4 calcium flux; stronger effect = higher value; triggered by carbachol at its EC20; B-score at 10 µM; 310,000 tested, 0.45% active; AID 463165;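 active = B-score, a plate-corrected calcium signal, over three deviations above library mean, with baseline fluorescence within five deviations of library mean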;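 note: RGS4 expression induced by doxycycline in cells with stable M3 receptor; B-score is computed from the integrated fluorescence ratio over baseline after carbachol; higher B-score means a larger calcium signal and so more RGS4 inhibition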
Target sequence (P49798 whole entry, looked up): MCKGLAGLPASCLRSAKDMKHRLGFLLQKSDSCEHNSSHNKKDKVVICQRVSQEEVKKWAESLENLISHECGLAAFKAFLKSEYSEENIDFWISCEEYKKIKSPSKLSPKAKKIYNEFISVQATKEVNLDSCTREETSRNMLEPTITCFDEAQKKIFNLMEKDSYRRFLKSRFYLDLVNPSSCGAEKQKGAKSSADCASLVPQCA
MrgX1 agonist: human MrgX1 receptor agonism, primary screen; Q96LB2; B-score at 10 µM; 310,000 tested, 0.44% active; MrgX1-HEK293 cells, Fluo-4 calcium fluorescence, agonist mode; stronger effect = higher value; AID 588627;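 active = calcium response B-score plate-corrected fluorescence ratio at least 3 library SD, with starting fluorescence B-score inside 5 SD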
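Material: HEK293 cells stably expressing human MrgX1 receptor | Quantity: 15,000 cells per well | Times: Cells plated overnight, dye loaded 0.5 h 37 °C, 0.5 h room temperature | Measured by: Kinetic Fluo-4 NW fluorescence of intracellular calcium | Control set: Positive and negative controls per plate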
MrgX1 antag: human MrgX1 receptor antagonism, primary screen | Q96LB2 | MRGX1-HEK293 calcium flux, Fluo-4, BAM8-22 antagonism; stronger effect = lower value | B-score at 10 µM | 310,000 tested, 1.3% active;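 active = calcium-response B-score plate-corrected more than 3 library SD below zero, starting fluorescence within 5 deviations, no agonist response on first addition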;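 note: peak minus trough fluorescence over baseline after final BAM8-22 challenge near maximal dose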
MrgX1 PAM: allosterically activates human MrgX1 receptor signaling; B-score at 10 µM; Q96LB2; AID 588675; 310,000 tested, 0.63% active; MrgX1-HEK293, Fluo-4 calcium flux, FDSS; stronger effect = higher value;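 active = plate-corrected calcium response at least 3 library SD above typical, normal starting fluorescence, not activating the receptor alone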;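 note: compound read alongside a low EC10 to EC30 dose of BAM8-22 agonist; peak minus trough fluorescence over baseline measured at the second addition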
RGS4 inh valid: validation of RGS4 inhibitors; calcium response, % at 10 µM; AID 492999; HEK293 M3R/RGS4, carbachol calcium Fluo-4 fluorescence; carbachol added at its EC20; 0 = buffer wells, 100 = carbachol control; 1,700 tested, 65% active; shares compounds with RGS4 block;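 active = duplicate-averaged calcium response above the buffer-only control mean plus 5 SD of those controls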;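 note: integrated fluorescence ratio F max minus min over baseline F0; higher response in RGS4-induced cells means RGS4 inhibition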
RGS4 uninduced: non-induced cell nonspecific activity of RGS4 inhibitors; 1,900 tested, 20% active; AID 493000; HEK293 M3R non-induced, carbachol calcium Fluo-4; submaximal (EC20) carbachol stimulus; buffer wells 0%, carbachol control wells 100%; shares compounds with RGS4 block; activity (percent), % at 10 µM; call rule not given here;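 note: RGS4 induction absent so cells express M3R without RGS4; higher means more calcium signal and flags a non-specific hit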
RGS4 inh ctr2: signal in non-induced cells without carbachol, RGS4 inhibitor counter-screen | shares compounds with RGS4 block | HEK293 M3R/RGS4 non-induced, Fluo-4 calcium, no carbachol; normalised: buffer wells 0%, carbachol wells 100% | calcium response (agonist-mode artifact), % at 10 µM | 1,900 tested, 22% active;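 active = duplicate-averaged calcium rise in uninduced cells above buffer wells' mean plus 5 SD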
* hit, by the source's call; i = inactive; nt = no result given.

SMILES	RGS4 act	RGS4 block	MrgX1 agonist	MrgX1 antag	MrgX1 PAM	RGS4 inh valid	RGS4 uninduced	RGS4 inh ctr2
O=C([O-])c1ccc(-[n+]2c(-c3ccccc3)cc(-c3ccccc3)cc2-c2ccccc2)cc1	i	i	i	i	i	nt	nt	nt
O=C(N/N=C/c1c(O)n(Cc2ccc(F)cc2)c(=O)[nH]c1=O)c1ccccc1	i	i	i	i	i	nt	i	i
COc1ccc(NP(=O)(Oc2ccc(Cl)cc2)Oc2ccc(Cl)cc2)cc1OC	i	12*	i	i	i	42%*	i	i
COc1cccc(N2C(=O)NC(=O)/C(=C/c3ccc([N+](=O)[O-])s3)C2=O)c1	i	10*	i	i	i	20%*	35%*	i
Cc1ccsc1C(=O)C1CCCN(Cc2cc(C(C)C)n[nH]2)C1 (stereo not drawn)	i	i	i	i	i	nt	nt	nt
COc1cc(C)cc2oc(=O)c(CC(=O)N3C[C@H]4C[C@@H](C3)c3cccc(=O)n3C4)c(C)c12	i	i	i	i	i	nt	nt	nt
C/C(=C\c1ccc(N(C)C)cc1)[N+](=O)[O-]	i	7.6*	i	i	i	24%*	62%*	14%*
Cc1nc2ccc(P(=O)(O)O)cc2s1	i	i	i	i	i	nt	nt	nt
COc1cc2c(cc1/C=C/[N+](=O)[O-])OCO2	i	12*	nt	nt	nt	36%*	43%*	74%*
CCOC(=O)C1(CCc2ccccc2)CCN(CC(O)CO)CC1 (stereo not drawn)	i	i	i	i	i	nt	nt	nt
N[C@@H](Cc1cc(Br)c(O)c(Br)c1)C(=O)O	i	6.7*	i	i	i	12%*	i	i
COc1cc(C(c2c(C)[nH]n(-c3ccccc3)c2=O)c2c(C)[nH]n(-c3ccccc3)c2=O)cc(OC)c1OC	i	6*	i	i	i	14%*	i	i
c1ccc(CNCCc2ccc3c(c2)OCO3)nc1	i	i	i	i	i	nt	nt	nt
CCNC(=O)[C@H]1O[C@@H](n2cnc3c(N)ncnc32)[C@H](O)[C@@H]1O	i	9.8*	i	i	i	34%*	i	i
COc1ccc(CC(C)NCCc2ccc(OC)c(OC)c2)cc1 (stereo not drawn)	i	i	i	i	i	nt	nt	nt
O=C1NC(=S)N(c2ccc(F)cc2)C(=O)/C1=C/c1ccccc1O	i	i	i	i	i	nt	nt	nt
COc1ccc(OC)c(N2C(=O)/C(=C/c3ccco3)C(=O)NC2=S)c1	i	i	i	i	i	nt	nt	nt
CCc1ccc(-c2nn(Cc3ccccc3)cc2C=O)cc1	i	i	i	i	i	nt	nt	nt
COc1ccc(OC)c(N2C(=O)NC(=O)/C(=C/c3ccc([N+](=O)[O-])s3)C2=O)c1	i	5.8*	i	i	i	15%*	i	i
COc1ccc(C(=O)C2CCCN(Cc3ccc(C)s3)C2)c(OC)c1 (stereo not drawn)	i	i	i	i	i	nt	nt	nt
OC[C@@H](O)CCl	i	i	i	i	i	nt	nt	nt
